Data taken from the RNAGym collection of RNA variant scans (doi:10.1126/science.aae0568).
This sample holds only a part of the variants without activity.

B1: tRNA (parent)
chain: GUUCCGUUGGCGUAAUGGUAACGCGUCUCCCUCCUAAGGAGAAGACUGCGGGUUCGAGUCCCGUACGGAACG

Variants of: B1
Assay: yeast fitness relative to wild type (ratio to wild type); higher = fitter; tRNA-Arg(CCU), competitive growth, 37 C, YPD
How it was run: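 Gene amplicons from the start population and from each of six end populations were read by 100-nucleotide paired-end sequencing. Those end populations came from pooled Saccharomyces cerevisiae strains carrying tRNA-Arg(CCU) gene variants at the native locus, competed in YPD at 37°C for 24 hours. Fitness relative to wild type was worked out from changes in genotype frequencies. Genotypes needed ≥ 100 starting reads, and estimates < 0.5 were set to 0.5.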

Variant | yeast fitness
U53G G56C G67C | 0.605
A57C U64G C66U | ≤ 0.5
G56A A69U | 1.01
A57G A65G C66U | 0.65
C55G U59A A70G | 0.731
C55U G58A U59C C62U | ≤ 0.5
G52A C60A A69G | ≤ 0.5
G56C A57U G58A | ≤ 0.5
A57C A70G | 0.664
A57U C62A | 0.629
A57G U64C A65C | 0.506
C55U G58A | 0.642
A57C A65C A70C | 0.571
C60U A69G | 0.572
C60U A69C | 0.713
G56A A70U | 0.918
U54C G68A | 0.937
U59A A65U | 0.636
G52C A57C | 0.526
G56U A69C | 0.717
U59A C66A | 0.63
U53G U59C C66U | ≤ 0.5
C60G G67A | 0.584
A57G C60U G68C | 0.527

Variant | yeast fitness
U53A A69U | 0.891
U53A A69C | 0.622
G58C C61A A65U | ≤ 0.5
A57U U59A A65C | ≤ 0.5
U53C A69C | 0.881
U54C C62U | 0.815
G58C C62G | 0.755
A57U G68C | 0.652
U53A A57C | 0.623
C55U C61U | 0.75
G56A A69C A70U | 0.825
U54C G58A | 0.834
C55A U64C | 0.623
A57C G67C | 0.707
U59G | 1.01
U59C | 1
U59A | 0.973
U59C A70G | 1.01
C55A C62G | 0.543
G51A G56C | 0.597
G52A G68A | 0.678
U54C G56A | 0.788
G52C A57U C62U C66G | ≤ 0.5
C55G A69U | 0.636

Variant | yeast fitness
C55G A69G | 0.627
C55A A65C | 0.603
U54A C61G | 0.63
G51C U54A | ≤ 0.5
C60A U64A | 0.561
G52A C55G A57U | ≤ 0.5
G51C G56A | 0.698
G56A G68C | 0.838
U54C C66U A69U | 0.62
A57G A65G | 1.02
G56A G67U | 0.99
C55G A57U | 0.633
C60A G68C | 0.734
C55G C61U | 0.743
G52A G63A | 0.546
G52A G63C | 0.652
U54G A65C | 0.606
C55A G63C | 0.603
A57G A70G | 0.889
G52A A57C A69U | 0.565
A57C C60A | ≤ 0.5
U59A C60U | 0.74
C55U A57U | 0.634
U59G G63C | 0.639

Variant | yeast fitness
G52C A70C | 0.715
G52C A70G | 0.637
U54C C66U | 0.767
G58C G63A | 0.873
C55U A65U | 0.794
U53G A65U | 0.635
A57G | 0.998
A57U | 0.731
A57C | 0.62
G52C G56A | 0.689
A57U A70U | 0.69
A57C C60U A69C | ≤ 0.5
C55U C61G C62G | 0.629
C55U A69C | 0.762
U54C A70U | 0.869
G52C A57U C60U C62U | ≤ 0.5
U53C C66U | 0.814
U53A G56C | ≤ 0.5
U54G A70U | 0.678
G52C G63A A65G | ≤ 0.5
G51C C61A | 0.516
G52A A57C A65C | 0.647
A57G C66U | 0.816
G58A A70U | 0.955

Variant | yeast fitness
U54A C61G A65U | ≤ 0.5
G51C A65C C66U | ≤ 0.5
G56C C61U | 0.747
G58C C66U | 0.982
C55G G56A | 0.628
U59C G68A | 0.817
G58A A69U | 0.986
C55A A57C C66U | ≤ 0.5
C55U U64C | 0.873
G56C A69C A70U | 0.605
C55U C62G | 0.739
A57U A69G | 0.665
G56A C60G | 0.681
C55G A57C C61A C66U | 0.544
G52C U53C | ≤ 0.5
G52C U59A | 0.598
G52C U59G | 0.538
U54G G63C | ≤ 0.5
G56A U59C A65C | 0.738
G56A A57C | 0.699
G56A A57G | 0.905
U59G C60G | 0.638
U59G C60U | 0.63
A57U A65G | 0.753

Variant | yeast fitness
A57G U59C A69U | 0.748
C60A A69G | 0.56
U53G C66U | 0.604
G52C A57C G63C U64C | ≤ 0.5
U59A A70C | 0.741
U53A G67A | 0.686
U53A U59A | 0.664
G56C A57C C61G | ≤ 0.5
U53A C55U | 0.545
C55A G68C | 0.674
G51A G58A A65U | 0.713
A57C U64G | 0.512
C55A A70U | 0.658
G56C A65G A70U | 0.587
A57C C61G A69C | ≤ 0.5
C55G G68C | 0.624
C60A G67C | 0.654
G51A G58A | 0.967
A57G A69G A70G | 0.704
C55U G67C | 0.677
G58A G67C | 0.988
G58A C62U A69C | 1.1
U54G A69U | 0.648
C55U C61A G68A | ≤ 0.5

Variant | yeast fitness
C60G G68A | 0.695
G58C C61A A69U | 0.55
G56A A65U | 0.978
U54C U64C | 0.758
G56C G58C | 0.563
G56C G58A | 0.607
U59A G63A | 0.872
G52A G56U | 0.554
G58A G68C | 1.01
G56C A69U A70U | ≤ 0.5
G58C A69U | 0.846
G58C G67C | 1.17
G58C G67A | 0.807
A57U A65C C66G | ≤ 0.5
C60G C66G A70C | ≤ 0.5
G56A G58A G67C | 0.679
C55U U64A C66A | ≤ 0.5
G58A C66U G67U | 0.543
U59G C66A | 0.62
C55G A65C G67A | ≤ 0.5
C55U C66A | 0.656
C55G C60A | 0.536
U53A G58A G68U | ≤ 0.5
